Measurements published in paper PMC4252766 (FEBS letters, 2014).

Tests used:
[1] = tested on: BRPF1 bromodomain; test: X-ray crystallography of BRPF1 bromodomain with histone peptides; format: binding, human; settings: co-crystal structures PDB 4QYL (H2AK5ac) and 4QYD (H4K12ac)
How it was run: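 E. coli-expressed BRPF1 bromodomain (residues 629–742), gel-filtered into 20 mM Tris pH 8.0, 150 mM NaCl, 1 mM DTT; 2.3 mM protein + 5 mM peptide; drops at 4°C. H2AK5ac: 0.2 M NH₄SO₄, 0.1 M MES pH 6.5, 30% PEG MME 5,000, seeding, 1% propylene glycol. H4K12ac: 0.1 M HEPES pH 7.5, 10% PEG 6,000, 5% MPD. Flash-cooled, 100 K.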

[2] = tested on: BRPF1 bromodomain; settings: ref [31]; cited from earlier work

Substance: SGRG Kac QGGKARA [H2AK5ac]
- binding by x-ray crystallography [1]: bind
- histone ligand preference [2]: preferentially binds

Substance: GKGGKGLG Kac GGAKR [H4K12ac]
- binding by x-ray crystallography [1]: bind
- histone ligand preference [2]: preferentially binds
